Source: paper PMC4182178 (Oncogene, 2014)
Like-named read-outs stand apart in the source and are kept apart here.

How the values were obtained:
Stat3 phosphorylation [1] = assay: Phosphoflow assay, G-CSF stimulated Stat3 phosphorylation in Kasumi-1 cells; format: cell-based; details: read-out: IC50 G-CSF stimulated Stat3 phosphorylation, Mean ± SEM, n ≥ 2, G-CSF 10 ng/ml 15′
Stat3 phosphorylation [2] = assay: Constitutive Stat3 phosphorylation in breast cancer cell lines; format: cell-based, human; details: for IC50: read-out: IC50 Constitutive Stat3 phosphorylation, Mean ± SEM, n ≥ 2
MDA-MB-231 cells = assay: Anchorage independent growth; format: cell-based, human
MDA-MB-468 cells = assay: Anchorage independent growth; format: cell-based, human
Hs 578T cells = assay: Anchorage independent growth; format: cell-based, human; details: read-out: IC50 Anchorage independent growth (MTT), Mean ± SEM, n ≥ 2
Procedure, shortened: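 Cells grown in triplicate in ultra-low-attachment 96-well plates in complete DMEM ± test compound (0/0.1/0.3/1/3/10/100 μM) for 48–72 hrs. Viable cells were quantitated by MTT. Relative % viability was calculated as treated ÷ untreated × 100 and plotted against log concentration. IC50 was derived from ≥2 replicate experiments.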

MCF 10A = assay: Anchorage independent growth; format: cell-based
MCF-12A = assay: Anchorage independent growth; format: cell-based
MCF-7 = assay: Anchorage independent growth; format: cell-based, human
MDA-MB-453 = assay: Anchorage independent growth; format: cell-based
ZR-75-1 = assay: Anchorage independent growth; format: cell-based
T-47D = assay: Anchorage independent growth; format: cell-based, human
Sum159PT = assay: Anchorage independent growth; format: cell-based
MC1 = assay: Mammosphere assay, patient-derived xenograft cells; format: cell-based, human; details: read-out: IC50 Mammosphere assay, Mean ± SEM, n ≥ 2
Procedure, shortened: (§1)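 Patient-derived breast tumors serially grown in SCID/Beige mouse fat pad were excised, minced, collagenase-digested, mesh-filtered and suspended as single cells in MEGM+. Cells were plated in serum-free, growth-factor-enriched medium in low-attachment plates ± test compound (0/0.1/0.3/1/3/10/100 μM), fed twice weekly, and counted by automated colony counter after 5–12 days. Percent of untreated colony number was fitted for IC50.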

BCM-2665 = assay: Mammosphere assay, patient-derived xenograft cells; format: cell-based, human; details: read-out: IC50 Mammosphere assay, Mean ± SEM, n ≥ 2
Procedure, shortened: as §1

GFP+ SUM159PT cells = format: cell-based; details: PL 3 and 10 μM
Procedure, shortened: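 SUM159PT cells carrying a lentiviral Stat3-GFP reporter (GFP driven by four M67 repeats) were grown as xenografts in pre-cleared mammary glands of SCID/Beige mice. Excised tumors were digested to single cells and FACS-sorted into GFP+ and GFP− populations. Mammosphere formation efficiency was then assayed in MEGM+ without or with test compound.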

MEF/GFP-Stat3α cells = assay: Anchorage-independent colony growth and MTT viability of MEF/GFP-Stat3α cells; format: cell-based; details: 3μM of PL
Procedure, shortened: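 Stat3−/− MEFs stably expressing GFP-Stat3α were grown under anchorage-independent conditions with increasing doses of test compound, then photographed. Mean colony number from duplicate wells was taken as a percentage of DMSO-treated cells. Viability by MTT was also expressed relative to DMSO-treated cells. IC50 values were fitted against log concentration.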

Stat3-regulated genes [3] = assay: Quantitative RT-PCR of Stat3-regulated genes in MDA-MB-468 cells; format: cell-based, human; details: 30 μM, 6–8 hr
cleaved caspase 3 = assay: Cleaved caspase 3 in MDA-MB-468 cells; format: cell-based, human; details: PL 30μM, 12 hrs
Procedure, shortened: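 MDA-MB-468 cells were exposed to 30 μM test compound and sampled over 15 min to 24 h. Cleaved caspase 3 and GAPDH were measured in whole protein by Luminex bead immunoassay. GAPDH-normalized active caspase 3 was expressed as a percentage of the pre-treatment value.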

[4] = system: MDA-MB-468 tumor xenografts; assay: Human breast cancer cell line xenograft assay, tumor growth; format: in vivo, nude mice; details: 15 mg/Kg body weight/day IP, 21 days; p < 0.05
Stat3-regulated genes [5] = assay: mRNA of Stat3-regulated genes in MDA-MB 468 xenograft tumors; format: in vivo, nude mice; details: 15 mg/Kg; vs vehicle; p<0.05; listed as PL
Procedure, shortened: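 mRNA levels of Stat3-regulated genes were measured by Q-RT-PCR in excised tumors from nude mice bearing subcutaneous MDA-MB-468 xenografts. Mice had been treated i.p. with test compound 15 mg/Kg in DMSO or with vehicle, 5 days/week for 3 weeks. Values were normalized to β-actin and compared against vehicle-treated tumors.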

Toxicity in mice = format: in vivo; details: up to a dose of 30 mg/Kg/day for 14 days
[6] = biological target: glutathione S-transferase pi 1 (GSTP1); details: read-out: IC50 for GSTP1 inhibition; cited from earlier work
GFP-Stat3α = GFP-Stat3α (Homo sapiens, UniProt P40763); format: cell-based
[7] = read-out: Anchorage independent Growth IC50, 80 hrs, no sensitivity taken as 100 μM
[8] = read-out: Anchorage Independent Growth IC50, 16 hrs
[9] = read-out: Anchorage independent Growth IC50, 80 hrs

GFP-Stat3α, sequence (P40763 whole entry): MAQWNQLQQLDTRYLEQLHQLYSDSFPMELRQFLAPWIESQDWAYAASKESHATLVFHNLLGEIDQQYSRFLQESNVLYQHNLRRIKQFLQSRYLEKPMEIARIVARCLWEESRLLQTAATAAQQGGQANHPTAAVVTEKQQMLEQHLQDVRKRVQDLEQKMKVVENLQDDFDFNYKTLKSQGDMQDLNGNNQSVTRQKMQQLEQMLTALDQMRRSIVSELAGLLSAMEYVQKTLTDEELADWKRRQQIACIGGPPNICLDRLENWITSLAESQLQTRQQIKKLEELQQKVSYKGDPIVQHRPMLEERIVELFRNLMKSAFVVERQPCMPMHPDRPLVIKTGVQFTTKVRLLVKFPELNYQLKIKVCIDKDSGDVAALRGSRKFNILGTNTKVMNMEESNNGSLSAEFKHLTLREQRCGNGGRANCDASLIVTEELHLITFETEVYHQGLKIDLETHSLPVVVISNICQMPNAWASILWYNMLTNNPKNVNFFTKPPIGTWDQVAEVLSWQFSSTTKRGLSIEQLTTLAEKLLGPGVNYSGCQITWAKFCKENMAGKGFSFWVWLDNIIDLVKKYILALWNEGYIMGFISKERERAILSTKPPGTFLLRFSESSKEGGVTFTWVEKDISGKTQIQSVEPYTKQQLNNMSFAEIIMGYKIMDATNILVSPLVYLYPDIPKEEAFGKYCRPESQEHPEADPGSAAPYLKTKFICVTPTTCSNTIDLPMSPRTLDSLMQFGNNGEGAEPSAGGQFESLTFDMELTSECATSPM

## COc1cc(/C=C/C(=O)N2CCC=CC2=O)cc(OC)c1OC [Piperlongumine, piperlongumine]
Stat3 phosphorylation [1]
  IC50: 3.7 ± 1.7 µM
Stat3 phosphorylation [2]; MDA-MB-231 and MDA-MB-468 (pStat1, pStat5, total Stat1 in MDA-MB-468)
  effect on levels of total Stat3 or pStat1, pStat5 and total Stat1: without substantially affecting
Stat3 phosphorylation [2]; MDA-MB-468, PL 30 μM
  reduction of pStat3 levels at 15 min: > 50%
  time of maximal reduction of pStat3: ≤ 30 min
Stat3 phosphorylation [2]; Sum159PT xenograft-derived GFP+ cells, increasing doses of PL
  pStat3 levels in the GFP+ cells: decreased
Stat3 phosphorylation [2]; MDA-MB 231
  IC50: 0.4 ± 0.5 µM
Stat3 phosphorylation [2]; MDA-MB 468
  IC50: 2.8 ± 2.1 µM
MDA-MB-231 cells; read-out: Anchorage Independent Growth IC50, 16 hrs, MDA-MB-231
  IC50: 9.2 µM
MDA-MB-231 cells; read-out: Anchorage independent Growth IC50, 80 hrs, MDA-MB-231
  IC50: 0.3 µM
MDA-MB-231 cells; read-out: IC50 Anchorage independent growth (MTT), MDA-MB 231, Mean ± SEM, n ≥ 2
  IC50: 1.2 ± 1.8 µM
MDA-MB-468 cells; read-out: Anchorage Independent Growth IC50, 16 hrs, MDA-MB-468
  IC50: 2.8 µM
MDA-MB-468 cells; read-out: Anchorage independent Growth IC50, 80 hrs, MDA-MB-468
  IC50: 0.9 µM
MDA-MB-468 cells; read-out: IC50 Anchorage independent growth (MTT), MDA-MB 468, Mean ± SEM, n ≥ 2
  IC50: 4.6 ± 4.8 µM
Hs 578T cells
  IC50: 0.2 ± 0.1 µM
MCF 10A; read-out: Anchorage Independent Growth IC50, 16 hrs, no sensitivity taken as 100 μM
  IC50: > 100 µM
MCF 10A; [7]
  IC50: > 100 µM
MCF-12A; [8]
  IC50: 16.2 µM
MCF-12A; [7]
  IC50: > 100 µM
MCF-7; [8]
  IC50: 7 µM
MCF-7; [9]
  IC50: 3.6 µM
MDA-MB-453; [8]
  IC50: 15.5 µM
MDA-MB-453; [9]
  IC50: 1.7 µM
ZR-75-1; [8]
  IC50: 80.6 µM
ZR-75-1; [9]
  IC50: 0.8 µM
T-47D; [8]
  IC50: 42 µM
T-47D; [9]
  IC50: 0.3 µM
Sum159PT; [8]
  IC50: 12.9 µM
Sum159PT; [9]
  IC50: 0.8 µM
MC1
  IC50: 4.2 ± 2.3 µM
BCM-2665
  IC50: 0.1 µM
GFP+ SUM159PT cells
  mammosphere formation by GFP+ cells: completely inhibited
MEF/GFP-Stat3α cells
  spheroid colony formation: completely abrogating
Stat3-regulated genes [3]
  increase of FAS (CD95) mRNA: two fold
Cleaved caspase 3
  increase of caspase 3 cleavage compared to earlier time points: ~ 12 fold
[4]
  reduction of tumor weight: > 50%
Stat3-regulated genes [5]
  reduction of β-actin-normalized BcL-xL mRNA in tumors: ~ 50%
  reduction of β-actin-normalized Survivin mRNA in tumors: ~ 50%
Toxicity in mice
  toxicity in mice: non-toxic
[6]
  IC50: ~100 µM

## O=C1C=CC(=O)c2c1ccc1c2ccc2ccccc21 [chrysene 1,4 quinone]
GFP-Stat3α
  IC50: 10 µM
